Converted amounts (≈) assume the structure as drawn. The source made the active and inactive calls. The calls are words filed in the database; no cut-off is given here.
How the values were obtained:
[1] = species: Homo sapiens; assay: Cytotoxicity in multidrug resistant human A549RT-eto cells assessed as reduction in cell survival at; type: functional, cell-based
[2] = Induction of cell death in multidrug resistant human A549RT-eto cells at 20 ug/ml incubated for 24 hrs by MTT assay; type: functional
[3] = species: Homo sapiens; assay: Induction of autophagy in multidrug resistant human A549RT-eto cells assessed as increase in beclin-1 protein level at 20 ug/ml incubated for 24 hrs in presence of HDAC4 siRNA by immunoblot; type: functional
Outline: (§1)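 A549RT-eto cells transfected with control or HDAC4 siRNA (100 nM), then 20 µg/ml for 24 h; MTT viability, mean of three experiments; lysates on 12% SDS-PAGE immunoblotted for HDAC4, beclin-1 and LC3-I cleavage.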

[4] = species: Homo sapiens; assay: Induction of autophagy in multidrug resistant human A549RT-eto cells assessed as increase in beclin-1 protein level at 20 ug/ml incubated for 24 hrs in presence of pan-caspase inhibitor Z-VAD by immunoblot; type: functional
Outline: (§2)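 A549RT-eto cells given 20 µg/ml alone, Z-VAD (20 µM) alone, or both for 24 h; MTT viability, mean of at least three experiments; lysates on 12% SDS-PAGE immunoblotted for cleaved PARP, beclin-1, LC3B and Atg5.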

[5] = species: Homo sapiens; assay: Reduction in HDAC4 protein expression in multidrug resistant human A549RT-eto cells at 20 ug/ml incubated for 24 hrs by immunoblot; type: functional
Outline: (§3)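 A549 and A549RT-eto cells treated with 20 µg/ml for 24 h; lysates resolved on 8% SDS-PAGE; immunoblot for HDAC4, P-gp and PARP cleavage.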

[6] = species: Homo sapiens; assay: Induction of autophagy in multidrug resistant human A549RT-eto cells assessed as increase in GFP-LC3-II puncta at 7.5 to 20 ug/ml incubated for 24 hrs by fluorescence microscopy; type: functional
[7] = species: Homo sapiens; assay: Induction of autophagy in multidrug resistant human A549RT-eto cells assessed as increase in LC3-I to LC3-II conversion at 20 ug/ml incubated for 24 hrs in presence of beclin-1 siRNA by immunoblot; type: functional
Outline: (§4)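 A549RT-eto cells transfected with control or beclin-1 siRNA (100 nM), then given 0 or 20 µg/ml for 24 h; viability by light microscopy and MTT as percent relative viability, mean of three experiments; lysates on 12% SDS-PAGE immunoblotted for PARP cleavage, beclin-1 and LC3.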

[8] = Cytotoxicity in multidrug resistant human A549RT-eto cells incubated for 72 hrs by MTT assay; type: functional, cell-based
Outline: (§5)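 Parental A549 and etoposide-resistant A549RT-eto cells exposed 72 h to two-fold serial dilutions, 25 to 1.56 µg/ml; viability by MTT; IC50 derived from dose-response; mean of triplicates with standard deviation.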

[9] = species: Homo sapiens; assay: Induction of autophagy in multidrug resistant human A549RT-eto cells assessed as increase in LC3-I to LC3-II conversion at 20 ug/ml incubated for 24 hrs in presence of HDAC4 siRNA by immunoblot; type: functional; outline: as §1
[10] = species: Homo sapiens; assay: Induction of apoptosis in multidrug resistant human A549RT-eto cells assessed as reduction in pro-caspse-9 protein expression at 10 to 20 ug/ml incubated for 12 hrs by Western blot method; type: functional
[11] = tested on: A549; assay: Cytotoxicity in human A549 cells incubated for 72 hrs by MTT assay; type: functional, cell-based; conditions: A549, 72 h; outline: as §5
[12] = species: Homo sapiens; assay: Induction of autophagy in multidrug resistant human A549RT-eto cells assessed as increase in LC3-I to LC3-II conversion at 20 ug/ml incubated for 24 hrs by immunoblot; type: functional
[13] = species: Homo sapiens; assay: Induction of apoptosis in multidrug resistant human A549RT-eto cells assessed as increase in PARP cleavage at 20 ug/ml incubated for 24 hrs in presence of pan-caspase inhibitor Z-VAD by Western blot method; type: functional; outline: as §2
[14] = species: Homo sapiens; assay: Induction of apoptosis in multidrug resistant human A549RT-eto cells assessed as increase in PARP cleavage at 20 ug/ml incubated for 24 hrs in presence of HDAC4 siRNA by Western blot method; type: functional
[15] = species: Homo sapiens; assay: Reduction in P-gp protein expression in multidrug resistant human A549RT-eto cells at 20 ug/ml incubated for 24 hrs by immunoblot; type: functional; outline: as §3
[16] = species: Homo sapiens; assay: Induction of apoptosis in multidrug resistant human A549RT-eto cells assessed as increase in PARP cleavage at 20 ug/ml incubated for 24 hrs in presence of beclin-1 siRNA by Western blot method; type: functional; outline: as §4
[17] = species: Homo sapiens; assay: Induction of autophagy in multidrug resistant human A549RT-eto cells assessed as increase in beclin-1 protein level at 20 ug/ml incubated for 24 hrs by immunoblot; type: functional
[18] = species: Homo sapiens; assay: Cytotoxicity in multidrug resistant human A549RT-eto cells assessed as reduction in cell survival at 20 ug/ml incubated for 24 hrs by MTT assay; type: functional, cell-based
Outline: (§6)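 A549RT-eto cells held at fixed 20 µg/ml and sampled at several exposure times (0, 6, 12, 24 h); survival scored.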

[19] = species: Homo sapiens; assay: Induction of apoptosis in multidrug resistant human A549RT-eto cells assessed as increase in PARP cleavage at 10 to 20 ug/ml incubated for 12 hrs by Western blot method; type: functional
Outline: (§7)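 A549RT-eto cells treated at 10 and 20 µg/ml, lysed at 12 h; lysates resolved on 12% SDS-PAGE; immunoblot for pro-caspase 8 and PARP cleavage.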

[20] = Induction of cell death in multidrug resistant human A549RT-eto cells assessed as cell survival at 20 ug/ml incubated for 24 hrs in absence of pan-caspase inhibitor Z-VAD by light microscopy; type: functional; conditions: read-out: Survival
Outline: (§8)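 Etoposide-resistant A549RT-eto cells exposed for 24 h to XanX 20 µg/ml, pan-caspase inhibitor Z-VAD 20 µM, or both combined. Morphology inspected by light microscope. Viability read by MTT assay as percentage relative to control. Values are the mean of at least three experiments.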

[21] = Induction of cell death in multidrug resistant human A549RT-eto cells assessed as cell survival at 20 ug/ml incubated for 24 hrs in presence of pan-caspase inhibitor Z-VAD by light microscopy (reference value: 30%); type: functional; conditions: read-out: Survival; outline: as §8
[22] = species: Homo sapiens; assay: Induction of cell death in multidrug resistant human A549RT-eto cells at 20 ug/ml incubated for 24 hrs in presence of beclin-1 siRNA by MTT assay; type: functional; outline: as §4
[23] = species: Homo sapiens; assay: Induction of cell death in multidrug resistant human A549RT-eto cells incubated for 72 hrs by MTT assay; type: functional; outline: as §5
[24] = species: Homo sapiens; assay: Induction of autophagy in multidrug resistant human A549RT-eto cells assessed as increase in beclin-1 protein level at 7.5 to 20 ug/ml incubated for 12 hrs by immunoblot
[25] = species: Homo sapiens; assay: Induction of cell death in multidrug resistant human A549RT-eto cells at 20 ug/ml incubated for 24 hrs in presence of beclin-1 siRNA by light microscopy; type: functional; outline: as §4
[26] = species: Homo sapiens; assay: Cytotoxicity in multidrug resistant human A549RT-eto cells assessed as reduction in cell survival at 20 ug/ml incubated for 12 hrs by MTT assay; type: functional, cell-based; outline: as §6
[27] = species: Homo sapiens; assay: Induction of cell death in multidrug resistant human A549RT-eto cells incubated for 72 hrs by light microscopy; type: functional
Outline: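 A549RT-eto cells given 0, 1.56, 3.13, 6.25, 12.5 or 25 µg/ml for 72 h; morphology and viability judged under light microscope.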

[28] = Induction of cell death in multidrug resistant human A549RT-eto cells assessed as cell survival at 20 ug/ml incubated for 24 hrs in presence of pan-caspase inhibitor Z-VAD by MTT assay (reference value: 30%); type: functional; conditions: read-out: Survival; outline: as §8
[29] = Induction of cell death in multidrug resistant human A549RT-eto cells at 20 ug/ml incubated for 24 hrs in presence of HDAC4 siRNA by MTT assay; type: functional
Outline: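 A549RT-eto cells transfected with control or HDAC4 siRNA (100 nM), then exposed to XanX 20 µg/ml for 24 h. Morphology checked by light microscope. Viability by MTT assay as percentage relative viability, mean of three experiments.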

[30] = species: Homo sapiens; assay: Induction of autophagy in multidrug resistant human A549RT-eto cells assessed as reduction in mTOR phosphorylation at 7.5 to 20 ug/ml incubated for 12 hrs by immunoblot
[31] = species: Homo sapiens; assay: Induction of autophagy in multidrug resistant human A549RT-eto cells assessed as increase in LC3-I to LC3-II conversion at 7.5 to 20 ug/ml incubated for 12 hrs by immunoblot
[32] = species: Homo sapiens; assay: Induction of autophagy in multidrug resistant human A549RT-eto cells assessed as increase in vacuoles formation at 7.5 to 20 ug/ml by light microscopy
[33] = Induction of cell death in multidrug resistant human A549RT-eto cells assessed as cell survival at 20 ug/ml incubated for 24 hrs in absence of pan-caspase inhibitor Z-VAD by MTT assay; type: functional; conditions: read-out: Survival; outline: as §8
[34] = species: Homo sapiens; assay: Induction of apoptosis in multidrug resistant human A549RT-eto cells assessed as reduction in pro-caspse-8 protein expression at 10 to 20 ug/ml incubated for 12 hrs by Western blot method; type: functional; outline: as §7
[35] = species: Homo sapiens; assay: Induction of autophagy in multidrug resistant human A549RT-eto cells assessed as increase in LC3-I to LC3-II conversion at 20 ug/ml incubated for 24 hrs in presence of pan-caspase inhibitor Z-VAD by immunoblot; type: functional; outline: as §2

Structure (SMILES): CC(C)=CCc1c2c(c3oc4c(O)c(O)ccc4c(=O)c3c1O)C(C)(C)C(C)O2 (stereo not given)
- Activity [1]: inactive
- Activity [2]: 60%
- Activity [3]: Active
- Activity [4]: Active
- Activity [5]: Active
- Activity [6]: Active
- Activity [7]: inactive
- IC50 [8]: 4.65 µg/mL (≈ 11.7 µM)
- Activity [9]: Active
- Activity [10]: Active
- IC50 [11]: 2.56 µg/mL (≈ 6.46 µM)
- Activity [12]: Active
- Activity [13]: inactive
- Activity [14]: Active
- Activity [15]: Active
- Activity [16]: Active
- Activity [17]: Active
- Activity [18]: Active
- Activity [19]: Active
- viability at 20 µg/mL [20]: 30%
- viability at 20 µg/mL [21]: 85%
- Activity [22]: inactive
- Activity [23]: Dose-dependent effect
- Activity [24]: Active
- Activity [25]: inactive
- Activity [26]: inactive
- Activity [27]: Dose-dependent effect
- viability at 20 µg/mL [28]: 85%
- Activity [29]: 80%
- Activity [30]: Active
- Activity [31]: Active
- Activity [32]: Active
- viability at 20 µg/mL [33]: 30%
- Activity [34]: Active
- Activity [35]: Active
